Source: ChEMBL document CHEMBL1142972, “Novel N-substituted indol-3-ylglyoxylamides probing the LDi and L1/L2 lipophilic regions of the benzodiazepine receptor site in search for subtype-selective ligands” (J Med Chem, 2007)
The source made the active and inactive calls. The calls are words filed in the database; no cut-off is given here.

Experiments:
Bos taurus = species on record: Bos taurus; assay: Displacement of [3H]flumazenil from benzodiazepine receptor in bovine brain membranes at 10 uM; format: cell membranes
Procedure, shortened: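 Bovine cerebral cortex membranes, freeze-thawed once and washed in 50 mM Tris-citrate pH 7.4, used for competition against [3H]flumazenil. Test compound at a fixed 10 µM; read-out is % inhibition of specific binding, as mean of three determinations run in triplicate.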

[1] = target: GABA A receptor alpha-2/beta-2/gamma-2 (Rattus norvegicus) (UniProt P18508+P23576+P63138); assay: Displacement of [3H]flumazenil from rat GABAA alpha-2-beta-2-gamma-2 expressed in HEK293 cells at 10 uM; format: cell-based
Procedure, shortened: (§1)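 [3H]flumazenil competition in membranes of HEK293 cells stably expressing rat GABAA subtypes, prepared in 10 mM potassium phosphate pH 7.4 (48 000g, 4 °C, two washes, final buffer with 100 mM KCl). Single test concentration of 10 µM; % inhibition of specific binding, mean ± SEM of three determinations in triplicate.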

[2] = Displacement of [3H]flumazenil from benzodiazepine receptor in bovine brain membranes; format: cell membranes, Bos taurus
[3] = target: GABA-A receptor; alpha-1/beta-2/gamma-2 (Rattus norvegicus, UniProt P18508+P62813+P63138); assay: Displacement of [3H]flumazenil from rat GABAA alpha-1-beta-2-gamma-2 expressed in HEK293 cells; format: cell-based
GABA-A receptor; alpha-1/beta-2/gamma-2, sequence (P18508 whole entry): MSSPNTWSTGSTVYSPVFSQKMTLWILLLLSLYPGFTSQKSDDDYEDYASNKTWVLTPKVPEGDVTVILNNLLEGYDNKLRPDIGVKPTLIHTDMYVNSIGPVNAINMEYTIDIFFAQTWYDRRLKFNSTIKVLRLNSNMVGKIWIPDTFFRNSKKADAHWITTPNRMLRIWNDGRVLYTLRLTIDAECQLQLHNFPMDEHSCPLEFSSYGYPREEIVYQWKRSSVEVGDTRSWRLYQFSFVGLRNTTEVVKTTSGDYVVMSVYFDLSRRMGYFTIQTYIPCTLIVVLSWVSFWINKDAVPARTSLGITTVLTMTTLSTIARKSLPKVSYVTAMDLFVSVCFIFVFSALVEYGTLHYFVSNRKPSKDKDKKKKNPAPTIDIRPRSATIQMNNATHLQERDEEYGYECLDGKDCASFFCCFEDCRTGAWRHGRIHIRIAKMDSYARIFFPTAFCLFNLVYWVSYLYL
GABA-A receptor; alpha-1/beta-2/gamma-2, sequence (P62813 whole entry): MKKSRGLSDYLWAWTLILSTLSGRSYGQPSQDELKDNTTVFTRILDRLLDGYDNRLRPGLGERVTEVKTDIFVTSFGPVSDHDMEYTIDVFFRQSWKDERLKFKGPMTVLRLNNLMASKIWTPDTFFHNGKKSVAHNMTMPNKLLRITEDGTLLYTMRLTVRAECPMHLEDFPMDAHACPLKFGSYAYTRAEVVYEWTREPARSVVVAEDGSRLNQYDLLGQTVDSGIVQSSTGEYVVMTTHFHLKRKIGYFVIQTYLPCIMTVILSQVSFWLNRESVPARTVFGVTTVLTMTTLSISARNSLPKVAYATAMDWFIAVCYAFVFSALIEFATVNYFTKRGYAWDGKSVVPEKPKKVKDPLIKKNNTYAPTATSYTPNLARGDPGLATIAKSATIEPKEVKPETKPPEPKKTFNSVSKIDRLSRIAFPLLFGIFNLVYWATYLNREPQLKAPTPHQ
GABA-A receptor; alpha-1/beta-2/gamma-2, sequence (P63138 whole entry): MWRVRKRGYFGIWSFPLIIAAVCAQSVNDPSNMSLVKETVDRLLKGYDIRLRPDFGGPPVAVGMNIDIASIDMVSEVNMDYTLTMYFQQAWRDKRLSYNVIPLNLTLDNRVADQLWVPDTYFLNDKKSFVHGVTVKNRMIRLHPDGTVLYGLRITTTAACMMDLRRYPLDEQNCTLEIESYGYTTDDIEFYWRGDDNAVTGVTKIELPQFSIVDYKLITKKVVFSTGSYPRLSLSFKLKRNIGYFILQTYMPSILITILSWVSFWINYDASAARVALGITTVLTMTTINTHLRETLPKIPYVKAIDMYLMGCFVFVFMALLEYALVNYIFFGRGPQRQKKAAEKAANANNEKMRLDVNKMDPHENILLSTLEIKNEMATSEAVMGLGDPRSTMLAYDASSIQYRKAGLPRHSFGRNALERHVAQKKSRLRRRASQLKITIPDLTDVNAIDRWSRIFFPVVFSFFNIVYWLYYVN
Procedure, shortened: (§2)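 Crude membranes from HEK293 cells stably expressing rat GABAA subtypes, cells grown in DMEM/F-12 with 10% FBS at 37 °C, 5% CO2. Homogenized in 10 mM potassium phosphate pH 7.4, spun at 48 000g for 30 min at 4 °C, washed twice, resuspended with 100 mM KCl. [3H]flumazenil displacement; Ki as mean ± SEM of three determinations in triplicate.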

Mus musculus = assay: Decrease in spontaneous motor activity in Balb/C mouse at 10 mg/kg, ip; format: functional, organism-based; parameters: dose 10 mg/kg
[4] = target: GABA A receptor alpha-5/beta-3/gamma-2 (Rattus norvegicus) (UniProt P18508+P19969+P63079); assay: Displacement of [3H]flumazenil from rat GABAA alpha-5-beta-3-gamma-2 expressed in HEK293 cells at 10 uM; format: cell-based; procedure, shortened: as §1
[5] = target: GABA-A receptor; alpha-1/beta-2/gamma-2 (Rattus norvegicus) (UniProt P18508+P62813+P63138); assay: Agonist activity at rat GABAA alpha-1-beta-2-gamma-2 expressed in HEK293 cells assessed as chloride influx; format: functional, cell-based
[6] = target: GABA A receptor alpha-2/beta-2/gamma-2 (Rattus norvegicus, UniProt P18508+P23576+P63138); assay: Displacement of [3H]flumazenil from rat GABAA alpha-2-beta-2-gamma-2 expressed in HEK293 cells; format: cell-based; procedure, shortened: as §2
GABA A receptor alpha-2/beta-2/gamma-2, sequence (P18508 whole entry): as the sequence (P18508 whole entry) above
GABA A receptor alpha-2/beta-2/gamma-2, sequence (P23576 whole entry): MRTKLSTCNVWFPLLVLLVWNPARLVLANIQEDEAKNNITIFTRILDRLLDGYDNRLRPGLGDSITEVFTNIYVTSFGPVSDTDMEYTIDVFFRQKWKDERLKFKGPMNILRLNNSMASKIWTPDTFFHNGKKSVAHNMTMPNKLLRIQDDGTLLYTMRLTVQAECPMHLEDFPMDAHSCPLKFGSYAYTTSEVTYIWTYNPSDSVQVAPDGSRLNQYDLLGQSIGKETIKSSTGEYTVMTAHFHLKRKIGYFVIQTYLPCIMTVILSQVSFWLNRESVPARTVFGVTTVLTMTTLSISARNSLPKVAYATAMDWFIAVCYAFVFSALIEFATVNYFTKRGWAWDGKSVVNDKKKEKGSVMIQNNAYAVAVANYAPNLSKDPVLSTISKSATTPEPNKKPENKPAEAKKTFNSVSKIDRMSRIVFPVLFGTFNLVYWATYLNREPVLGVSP
GABA A receptor alpha-2/beta-2/gamma-2, sequence (P63138 whole entry): as the sequence (P63138 whole entry) above

[7] = target: GABA A receptor alpha-5/beta-3/gamma-2 (Rattus norvegicus, UniProt P18508+P19969+P63079); assay: Displacement of [3H]flumazenil from rat GABAA alpha-5-beta-3-gamma-2 expressed in HEK293 cells; format: cell-based; procedure, shortened: as §2
GABA A receptor alpha-5/beta-3/gamma-2, sequence (P18508 whole entry): as the sequence (P18508 whole entry) above
GABA A receptor alpha-5/beta-3/gamma-2, sequence (P19969 whole entry): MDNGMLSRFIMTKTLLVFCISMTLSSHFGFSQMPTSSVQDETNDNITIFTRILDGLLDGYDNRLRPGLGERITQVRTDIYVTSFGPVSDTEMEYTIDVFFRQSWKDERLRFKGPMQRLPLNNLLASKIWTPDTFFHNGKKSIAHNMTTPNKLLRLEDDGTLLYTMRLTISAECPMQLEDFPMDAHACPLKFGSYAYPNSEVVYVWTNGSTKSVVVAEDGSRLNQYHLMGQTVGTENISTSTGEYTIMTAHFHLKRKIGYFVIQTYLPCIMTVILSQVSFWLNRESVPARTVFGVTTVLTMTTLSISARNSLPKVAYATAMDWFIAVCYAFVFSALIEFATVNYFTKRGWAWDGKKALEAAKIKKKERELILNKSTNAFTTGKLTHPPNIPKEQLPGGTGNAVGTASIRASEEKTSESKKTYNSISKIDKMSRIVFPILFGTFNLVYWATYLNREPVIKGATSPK
GABA A receptor alpha-5/beta-3/gamma-2, sequence (P63079 whole entry): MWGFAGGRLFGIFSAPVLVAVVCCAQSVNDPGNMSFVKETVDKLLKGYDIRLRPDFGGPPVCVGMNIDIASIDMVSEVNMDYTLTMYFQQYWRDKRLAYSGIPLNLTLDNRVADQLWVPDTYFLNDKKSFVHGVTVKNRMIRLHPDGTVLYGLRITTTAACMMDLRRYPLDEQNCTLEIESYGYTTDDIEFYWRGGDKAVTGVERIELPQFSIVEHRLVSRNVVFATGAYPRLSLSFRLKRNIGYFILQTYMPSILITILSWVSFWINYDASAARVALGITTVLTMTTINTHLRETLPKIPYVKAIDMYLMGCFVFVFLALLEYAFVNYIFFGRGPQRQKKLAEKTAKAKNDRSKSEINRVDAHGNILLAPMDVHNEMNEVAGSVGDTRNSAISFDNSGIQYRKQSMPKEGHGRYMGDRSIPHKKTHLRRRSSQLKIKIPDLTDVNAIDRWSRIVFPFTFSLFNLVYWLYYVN

Compound	inhibition (Bos taurus) [%]	Ki [2] [nM]	Ki [3] [nM]	further results
CCCCCCNC(=O)C(=O)c1c[nH]c2ccc([N+](=O)[O-])cc12	53			
CC#Cc1ccc(CNC(=O)C(=O)c2c[nH]c3ccc([N+](=O)[O-])cc23)cc1	0			
Cc1ccc(CNC(=O)C(=O)c2c[nH]c3ccc([N+](=O)[O-])cc23)cc1		88	31.3	inhibition [1]: 0%; Activity (Mus musculus): Active; inhibition [4]: 0%; Activity [5]: 78%
CC(C)CNC(=O)C(=O)c1c[nH]c2ccccc12	43			
O=C(NCc1ccccc1)C(=O)c1c[nH]c2ccc([N+](=O)[O-])cc12		117	65	inhibition [1]: 32%; inhibition [4]: 44%
CCCCNC(=O)C(=O)c1c[nH]c2ccccc12		3720	1170	inhibition [1]: 7%; inhibition [4]: 28%
O=C(NCc1ccc(Br)cc1)C(=O)c1c[nH]c2ccc([N+](=O)[O-])cc12	31			
CCCCNC(=O)C(=O)c1c[nH]c2ccc([N+](=O)[O-])cc12		110	125	Ki [6]: 553 nM; Ki [7]: 943 nM
CCCCCNC(=O)C(=O)c1c[nH]c2ccccc12		1480		
CC(C)NC(=O)C(=O)c1c[nH]c2ccccc12		2690		
Cc1ccc(CNC(=O)C(=O)c2c[nH]c3ccccc23)cc1		606		
O=C(NCc1ccccc1)C(=O)c1c[nH]c2ccccc12		120	346	inhibition [1]: 39%; inhibition [4]: 46%
CCC(C)NC(=O)C(=O)c1c[nH]c2ccc([N+](=O)[O-])cc12 (stereo unspecified)		412		
CCC(C)NC(=O)C(=O)c1c[nH]c2ccccc12 (stereo unspecified)	34			
C[Si](C)(C)C#Cc1ccc(CNC(=O)C(=O)c2c[nH]c3ccccc23)cc1	29			
C#Cc1ccc(CNC(=O)C(=O)c2c[nH]c3ccc([N+](=O)[O-])cc23)cc1	28			
O=C1CN=C(c2ccccc2Cl)c2cc([N+](=O)[O-])ccc2N1 [CLONAZEPAM]		0.85		

Compound	inhibition (Bos taurus) [%]	Ki [2] [nM]	Ki [3] [nM]	further results
CC(C)CNC(=O)C(=O)c1c[nH]c2ccc([N+](=O)[O-])cc12	5			
Cc1ccc(-c2nc3ccc(C)cn3c2CC(=O)N(C)C)cc1				Activity (Mus musculus): Active
CCCCCNC(=O)C(=O)c1c[nH]c2ccc([N+](=O)[O-])cc12		4100		
CC(C)(C)NC(=O)C(=O)c1c[nH]c2ccc([N+](=O)[O-])cc12		2800		
C#Cc1ccc(CNC(=O)C(=O)c2c[nH]c3ccccc23)cc1		164	250	Ki [6]: 414 nM; Ki [7]: 1150 nM
CC(C)(C)NC(=O)C(=O)c1c[nH]c2ccccc12	7			
C[Si](C)(C)C#Cc1ccc(CNC(=O)C(=O)c2c[nH]c3ccc([N+](=O)[O-])cc23)cc1	21			
CCCCCCNC(=O)C(=O)c1c[nH]c2ccccc12		1650		
C[Si](C)(C)CC#Cc1ccc(CNC(=O)C(=O)c2c[nH]c3ccccc23)cc1	3			
CCc1ccc(CNC(=O)C(=O)c2c[nH]c3ccc([N+](=O)[O-])cc23)cc1	42			
CC(C)NC(=O)C(=O)c1c[nH]c2ccc([N+](=O)[O-])cc12		57.8	15	Ki [6]: 175 nM; Ki [7]: 498 nM
O=C(NCc1ccc(Br)cc1)C(=O)c1c[nH]c2ccccc12		93	17	Ki [6]: 81 nM; Ki [7]: 1440 nM
CC#Cc1ccc(CNC(=O)C(=O)c2c[nH]c3ccccc23)cc1		3280	881	inhibition [1]: 16%; inhibition [4]: 13%
CN1C(=O)CN=C(c2ccccc2)c2cc(Cl)ccc21 [DIAZEPAM]		10		Activity [5]: 72%
CCc1ccc(CNC(=O)C(=O)c2c[nH]c3ccccc23)cc1		2160	559	inhibition [4]: 40%; Ki [6]: 1600 nM
C[Si](C)(C)CC#Cc1ccc(CNC(=O)C(=O)c2c[nH]c3ccc([N+](=O)[O-])cc23)cc1	0			
